# SIAE inh = human SIAE inhibition, primary screen. SIAE FP-Rh probe binding, fluorescence polarization. inhibition, % at 9.66 µM. AID 1053197. hit rate 0.69% among 370,000. Q9HAT2;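 active means inhibition above a cutoff: mean of compounds within the control limits plus 3 SD of those, cut at about 17% in these data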;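 further: 0% = plate median of compound wells and 100% = probe without SIAE protein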
# PRMT1 inh = inhibitors of human PRMT1 | recombinant PRMT1, activity-based probe fluorescence polarization | hit rate 1.3% among 370,000 | AID 652257 | inhibition, % at 2.79 µM | Q99873;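 active means inhibition above about 21% made by adding two undisclosed values, limit read from the data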
# Target sequence (Q99873 whole entry, looked up): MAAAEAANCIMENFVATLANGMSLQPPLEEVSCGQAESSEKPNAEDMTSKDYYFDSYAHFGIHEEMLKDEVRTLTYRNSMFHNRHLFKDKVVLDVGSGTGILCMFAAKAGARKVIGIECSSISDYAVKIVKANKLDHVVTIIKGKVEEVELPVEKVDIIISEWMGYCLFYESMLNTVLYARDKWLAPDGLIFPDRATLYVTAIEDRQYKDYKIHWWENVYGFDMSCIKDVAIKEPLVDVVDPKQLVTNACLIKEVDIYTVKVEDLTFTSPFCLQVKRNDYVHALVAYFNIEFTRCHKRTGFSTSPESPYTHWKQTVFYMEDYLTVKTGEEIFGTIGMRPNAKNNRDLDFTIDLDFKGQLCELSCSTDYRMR
# TCR CD3 inh = inhibitors of human TCR-CD3 interaction | TAMRA-labeled TCR probe fluorescence, biochemical | inhibition, % at 9.4 µM | hit rate 0.37% among 360,000 | AID 651800;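 further: recombinant mutant TCR 2C K166C tagged with TAMRA read by polarization; 0% = receptor in buffer alone and 100% = receptor with positive control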
# mABHD4 FP = inhibitors of mouse ABHD4. Q8VD66. purified mABHD4, FP-Rh probe fluorescence polarization. inhibition, % at 8.92 µM. hit rate 0.54% among 370,000. AID 720543;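 active means inhibition exceeding the mean over every tested compound plus 3 SD, cut at about 30% in these data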;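 further: 0% = plate median of compound wells and 100% = S159A mutant with DMSO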
# Target sequence (Q8VD66 whole entry, looked up): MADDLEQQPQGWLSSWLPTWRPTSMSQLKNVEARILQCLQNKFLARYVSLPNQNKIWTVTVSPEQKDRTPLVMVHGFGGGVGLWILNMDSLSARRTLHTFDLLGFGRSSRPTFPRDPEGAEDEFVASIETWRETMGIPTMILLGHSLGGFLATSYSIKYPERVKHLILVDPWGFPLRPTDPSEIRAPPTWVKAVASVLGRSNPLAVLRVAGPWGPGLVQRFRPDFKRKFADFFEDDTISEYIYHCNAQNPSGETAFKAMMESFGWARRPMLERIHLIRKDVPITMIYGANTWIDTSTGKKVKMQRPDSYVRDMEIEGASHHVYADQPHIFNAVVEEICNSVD
#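 system = mouse ABHD4 enzyme, wild type | medium = HEPES pH 7.0, NaCl, Pluronic buffer | also added = FP-Rh probe | incubation = Enzyme–compound pre-incubation 45 min, then probe 60 min, both 25 °C | technique = fluorescence polarization, excitation 525 nm, emission 598 nm, BODIPY TMR filters | controls = S159A mutant high control, sample median low control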
# rCAG binder = molecules binding r(CAG) RNA repeats | inhibition, % at 3 µM | hit rate 1.3% among 370,000 | r(CAG) RNA repeat, TO-PRO-1 dye displacement fluorescence;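 active means inhibition above the plate cutoff, the mean of all test compounds on that plate plus 3 SD, cut at about 35% in these data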;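 further: 0% = DMSO alone and 100% = 100 µM mitoxantrone as full dye displacement; higher means more dye released from RNA so lower well fluorescence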
# BSA TAMRA ctr = BSA probe counter-screen for TCR-CD3 inhibitors; shares compounds with TCR CD3 inh; AID 652035; TAMRA-labeled BSA probe fluorescence counterscreen; inhibition, % at 9.4 µM; hit rate 10% among 1,200; in the data active means inhibition above about 23%;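 further: 0% = buffer low control and 100% = reference high control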
# TCR-CD3 inh conf = confirmation of human TCR-CD3 interaction inhibitors. shares compounds with TCR CD3 inh. TAMRA-labeled TCR probe fluorescence binding assay. inhibition, % at 9.4 µM. hit rate 48% among 1,200. AID 652036
# The depositor's hits bear a star; . = not tested or not shown. Rows were chosen to be rich in hits. Some 3.3% of all compounds tested hit in one or more screens of this group. Unless noted, no stated cut-off is given here; in the data, active means inhibition above about 19%; inactive means the rest.
SMILES,SIAE inh,PRMT1 inh,TCR CD3 inh,mABHD4 FP,rCAG binder,BSA TAMRA ctr,TCR-CD3 inh conf
COC(=O)C[C@H]1CC[C@H]2[C@H](COc3ccc(NC(=O)Nc4ccccc4F)cc3C(=O)N2C)O1,1.4,2.8,.,1.7,2.0,.,.
O=C(C1CCN(c2ncnc3c2sc2cccc(F)c23)CC1)N1CCN(Cc2ccc(F)cc2)CC1,-5.2,3.5,.,-6.0,5.8,.,.
S=c1[nH]nc(-c2n[nH]c3c2CCC3)n1/N=C/C=C/c1ccco1,0.6,4.7,27.3*,14.2,9.1,9.0,10.8
NC1=NC[C@H](Cc2ccc(O)cc2)N1CCc1cccc(F)c1,7.2,-0.3,33.2*,4.8,6.5,1.8,5.2
COc1ccc(-c2cccc(NS(=O)(=O)c3ccccc3[N+](=O)[O-])c2)nn1,4.8,-5.6,-0.7,-1.4,18.2,.,.
CC(c1ccccc1)n1cc(C(=O)N2CCCN(Cc3ccccc3)CC2)nn1 (stereo unspecified),1.4,-8.0,.,-6.1,2.0,.,.
Cc1ccc[n+](-c2[nH]c(=O)sc2/C=N/NC(=O)c2ccccc2[O-])c1,-4.2,12.1,19.2*,3.0,2.6,-13.7,1.0
CN1OC[C@@H]2CN(Cc3ccccc3)[C@H](c3cccc(-c4ccc(C#N)cc4)c3)C[C@@H]21,-2.6,2.9,24.0*,3.4,5.5,1.3,5.0
CCCCCNC(=O)C(c1ccnc2ccccc12)n1c(=O)c(-c2ccccc2)nc2ccccc21 (stereo unspecified),-2.3,-0.6,4.4,-5.9,4.7,.,.
CC(=O)c1cc(-c2cccc(Cl)c2O)c(=O)n2c1CCC2,2.0,-0.3,.,-0.8,7.2,.,.
O=Nc1ccc(Cl)cn1,4.9,6.5,13.7,9.3,4.2,.,.
O=C(CSc1n[nH]c(-c2cccnc2)n1)Nc1ccc(Br)cc1,-3.2,-4.1,-3.1,-21.5,4.4,.,.
CCCS(=O)(=O)N1CCCC(C(=O)NCCCN(Cc2ccccc2)C(C)C)C1 (stereo unspecified),7.2,-0.2,65.1*,-4.1,-0.7,-2.4,0.4
COc1cc(C(=O)NCCc2ncccc2C)ccc1OC1CCN(C(C)=O)CC1,-0.5,5.8,-6.7,-0.5,-6.0,.,.
Nc1ccc(-c2nc3ccccc3[nH]2)cc1,9.2,6.1,3.2,6.8,2.0,.,.
Cc1ccc(Cn2cc(CN(C3CC3)S(=O)(=O)c3ccccc3Br)nn2)cc1,-3.3,-2.8,.,-2.7,0.0,.,.
CN1C(=O)C(=O)N(CC(=O)Nc2ccccc2OC(F)F)C1=O,2.3,-1.1,-5.7,-4.5,0.8,.,.
CCOc1ccc(CCNC(=O)c2cc3sccc3n2CC)cc1OC,1.2,-0.6,.,-3.1,-1.0,.,.
CS/C(N)=N/N=C/c1cc(Br)cc(Br)c1O,-1.9,-3.5,35.4*,-2.6,20.3,13.8,35.7*
O=c1c2ccccc2c(C=Nc2ccccc2O)c(O)n1-c1nccs1,-6.1,4.4,61.5*,1.0,17.8,-10.3,49.7*
COC(=O)c1cccc(OCC(C)CN2CCC(C(O)(c3ccccc3)c3ccccc3)CC2)c1 (stereo unspecified),2.8,-0.8,.,10.7,2.9,.,.
O=C(CN1CCN(c2ccccc2)CC1)N1CCc2[nH]c3ccccc3c2C1,4.1,1.8,21.9*,5.1,-4.3,3.4,0.5
C[C@H](NC(=O)[C@@H]1CSC2c3ccccc3C(=O)N21)C(=O)NCCc1ccccc1 (stereo partly specified),-5.2,13.3,-2.3,2.9,5.6,.,.
COc1ccccc1N(C)S(=O)(=O)c1ccc(Cl)c(C(=O)NNC(=O)c2ccccc2O)c1,-4.2,-1.1,32.5*,1.7,25.3,-9.8,25.0*
Cc1cc(C(=O)C(C)OC(=O)c2ccc(NC(=O)CC#N)cc2)c(C)n1-c1ccc(OC(F)F)cc1 (stereo unspecified),-58.7,0.0,24.2*,-46.3,18.3,5.2,18.2
SMILES,SIAE inh,PRMT1 inh,TCR CD3 inh,mABHD4 FP,rCAG binder,BSA TAMRA ctr,TCR-CD3 inh conf
COc1ccc(C(C(=O)N(C)C2CCCC2)N(Cc2ccc(F)cc2)C(=O)c2sccc2Cl)cc1OC (stereo unspecified),4.0,-2.9,.,-2.0,0.0,.,.
Cc1ccc(-n2c(SCC(=O)N/N=C/C=C\c3ccco3)nnc2-c2ccccc2)cc1,2.4,11.6,.,-3.0,4.9,.,.
COc1ccc(/C=C2\SC(=O)N(CC(=O)NNC(=O)c3ccccc3O)C2=O)cc1,-28.8,-1.1,58.8*,0.1,22.7,-8.5,52.9*
COc1ccccc1N(C)S(=O)(=O)c1ccc(C(=O)NNC(=O)c2ccccc2O)cc1,5.0,-3.2,23.3*,3.4,20.6,-1.4,23.6*
O=C1CC(N2CCN(c3ccccn3)CC2)C(=O)N1c1ccc(F)cc1 (stereo unspecified),7.4,1.5,8.0,0.0,-1.4,.,.
COc1ccc(C2=NOC(C)(c3nnc(-c4ccc(Cl)cc4)o3)C2)cc1 (stereo unspecified),5.4,-0.9,33.6*,-6.8,-0.2,-0.3,-0.4
COCCCNC(=O)C[C@H]1C[C@@]2(C(=O)OC)C(=C[C@H](COCc3ccccc3)O[C@@H]2C)N(Cc2ccccc2)C1=O,4.6,-1.1,.,6.6,-0.3,.,.
O=S(=O)(c1ccc2nc(-c3ccccc3)[nH]c2c1)N1CCN(c2cccc(Cl)c2)CC1,-8.4,1.2,68.5*,-4.0,7.8,27.1*,45.5*
Cc1ccc(S(=O)(=O)N(C)c2ccc(OCC(=O)Nc3nc4ccccc4s3)cc2)cc1,-30.6,-0.7,20.7*,-13.1,12.7,4.7,0.4
O=C(CSc1nc2ncccc2[nH]1)N1CCOCC1,-3.2,-4.5,.,2.2,0.5,.,.
C/C(=N\NC(=O)c1cc(C2CC2)nc2ccccc12)c1ccc(O)cc1O,8.1,-1.8,21.6*,7.9,7.0,-12.5,24.4*
CCOC(=O)[C@]12CCCCC/C=C\1N(Cc1ccc(OC)cc1)C(=O)[C@H]2CC(=O)N1CCN(C(=O)C2CC2)CC1,-2.8,0.1,.,-4.6,2.5,.,.
COc1cccc(N2CCN(CC(=O)NCc3ccc(Cl)cc3)CC2)c1,-0.2,0.2,.,2.0,0.6,.,.
O=C(Nc1ccc(O)cc1)c1ccc2c(c1)C(=O)N(Cc1ccco1)C2=O,0.7,0.4,7.8,9.0,14.4,.,.
Cc1cc(O)c(C(C)C)cc1N=Nc1ccccc1C(=O)O,3.9,0.5,-5.6,12.4,20.1,.,.
COP(=O)(O)C(COCCC(CC(C)C)NC(=O)OCc1ccccc1[N+](=O)[O-])NC(=O)OCc1ccccc1 (stereo unspecified),0.7,1.4,.,-1.1,.,.,.
COc1ccc(/C=C/C(=O)NC(=S)Nc2ccc(S(=O)(=O)Nc3cc(C)on3)cc2)cc1,-16.9,1.6,-1.6,-1.5,23.9,.,.
O=C(NCc1ccccc1F)C1CC(=O)N(Cc2ccco2)C1 (stereo unspecified),0.4,0.3,42.2*,-9.1,9.3,2.9,2.0
COCCNC(=O)c1ccc(N2CC3CC(C2)c2cccc(=O)n2C3)c(NC(=O)c2cc(OC)cc(OC)c2)c1 (stereo unspecified),-1.1,1.8,-3.7,7.0,-3.5,.,.
CC(=O)c1cc(-c2ccccc2S(=O)(=O)NC(C)(C)C)c(=O)n2c1CCC2,1.3,1.4,.,8.2,1.7,.,.

# Compound activity from PubChem BioAssay.
